Where “and” joins values, the source holds several entries; their conditions need not be identical. Identical values can stand only once. Calls of active or inactive are those of the source.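 The calls were made as follows: active = growth inhibition with fitted AC50 no more than ten times the top valid dose; inconclusive = flat fit at 30 to 70% inhibition, or bad fit; inactive = the rest, including rises in signal.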

Tested on in the first experiment: not listed separately
Briefly: Candida CaCi-2 inhibition with fluconazole present – dry powder retest, set 3, confirmation (AID 493080). As to conditions: C. albicans CaCi-2 + fluconazole, Alamar Blue growth, 48 h; at 1.2 µM (top of the series). The method in brief:
(§1)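 material = fluconazole-resistant C. albicans CaCi-2 | amount = fungal inoculum at starting A600 of 0.00015 | times = compound 48 h at 37 °C, dye 2 h at room temperature | also added = fluconazole co-treatment at 8 µg/mL | signal = Alamar Blue fluorescence, excitation 544 nm, emission 590 nm | buffer or medium = RPMI medium, MOPS-buffered | benchmarks = geldanamycin as positive control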
(Resazurin is reduced to fluorescent resorufin, in cell work by metabolically active cells.)
With `COc1ccc2c(c1)c1nc3n(c(=O)c1n2CC(=O)N1CCC(C)CC1)CCS3`, the activity change, negative = inhibition was 15.5% (inactive).

The same experiment, now with this note: C. albicans CaCi-2 + fluconazole, Alamar Blue growth, 48 h; at 12 µM (top of the series).
For `CC(C)C(=O)N1CCN(c2ccccn2)CC1`, the activity change, negative = inhibition is 6.09% (inactive). For the molecule `CCCNC(=O)Cn1nc(-c2ccccc2)c2ccccc21`, the activity change, negative = inhibition is 26.9% (inactive). Same read-out and setting: the figure for `CCCCC(=O)N1CCN(c2ccccn2)CC1` is -2.66% (inactive). As for `N#Cc1cccc(N2CCN(C(=O)c3ccc(Cl)cc3)CC2)n1`, the activity change, negative = inhibition is 0.43% (inactive). Regarding `O=C(Cn1c2ccccc2c2nc3n(c(=O)c21)CCS3)NCCc1ccc(Cl)cc1`, the activity change, negative = inhibition was -0.805% (inactive).

`O=C(Cn1nc(C(=O)N2CCCCC2)c2ccccc21)N1CCOCC1`: the activity change, negative = inhibition is -6.13% (inactive). On the same count and under the same terms, the figure for `CCCNC(=O)Cn1nc(-c2ccccc2)c2cc(Cl)ccc21` is 27.1% (inactive); for `CCOC(=O)c1c2ccccc2nn1Cc1ccc(Cl)cc1` it is 17.8% (inactive). As to `COCCC(=O)N1CCN(c2ccccn2)CC1`, the activity change, negative = inhibition is -0.956% (inactive). As for `N#Cc1cccnc1N1CCN(C(=O)c2ccc(Cl)cc2)CC1`, the activity change, negative = inhibition is -11.5% (inactive).

Regarding `COc1ccc2c(c1)c1nc3n(c(=O)c1n2CC(=O)N1CCC(Cc2ccccc2)CC1)CCS3`, the activity change, negative = inhibition was -1.27% (inactive). In the case of `O=C(Cn1nc(-c2ccccc2)c2cc(Cl)ccc21)N1CCOCC1`, the activity change, negative = inhibition was -1.59% (inactive). As for `O=C(Cn1c2ccccc2c2nc3n(c(=O)c21)CCCS3)c1ccc(F)cc1`, the activity change, negative = inhibition was 3.71% (inactive). `O=C(c1ccc(Cl)cc1)N1CCN(c2cccc(C(F)(F)F)n2)CC1`: the activity change, negative = inhibition is -1.86% (inactive). Turning to `CCOC(=O)c1nn(Cc2ccc(Cl)cc2)c2ccccc12`, the activity change, negative = inhibition was 4.97% (inactive). Consider `O=C(c1cccc(Cl)c1)N1CCN(c2ccccn2)CC1`, for which the activity change, negative = inhibition was 8.07% (inactive). In the case of `CNC(=O)Cn1nc(-c2ccccc2)c2ccccc21`, the activity change, negative = inhibition is 10.1% (inactive). In the case of `O=C(O)Cn1nc(-c2ccccc2)c2ccccc21`, the activity change, negative = inhibition was -8.71% (inactive). With `Cc1cccc(N2CCN(C(=O)c3ccc(Cl)cc3)CC2)n1`, the activity change, negative = inhibition is -17.4% (inactive). With `c1ccc(-c2n[nH]c3ccccc23)cc1`, the activity change, negative = inhibition was 24.5% (inactive). Turning to `COC(=O)Cn1nc(C)c2ccccc21`, the activity change, negative = inhibition is -1.03% (inactive). Regarding `O=C(c1ccccc1Cl)N1CCN(c2ccccn2)CC1`, the activity change, negative = inhibition is 8.16% (inactive).

Regarding `N#Cc1ccc(C(=O)N2CCN(c3ccccn3)CC2)cc1`, the activity change, negative = inhibition was -16.1% (inactive). Regarding `O=C(C1CCCCC1)N1CCN(c2ccccn2)CC1`, the activity change, negative = inhibition was -20.7% (inactive). `O=C(Cn1nc(-c2ccccc2)c2ccccc21)NCc1ccc(Cl)cc1`: the activity change, negative = inhibition is -6.29% (inactive). On to `O=C(O)c1nn(Cc2ccc(Cl)cc2)c2ccccc12`, for which the activity change, negative = inhibition is -7.95% (inactive). On the same count and under the same terms, the figure for `O=C(Cn1nc(-c2ccccc2)c2ccccc21)N1CCc2ccccc2C1` is 3.01% (inactive); for `COC(=O)Cn1c(-c2ccccc2)nc2ccccc21` it is -5.95% (inactive).

The test system of another experiment is C. albicans CaCi-2 + fluconazole, Alamar Blue growth, 48 h. The experiment is described as above.
Conditions: not given
The method in brief:
as §1
What is called AC50 is the midpoint of the concentration-response curve, whichever way the signal moves. `O=c1c2[nH]c3ccc(F)cc3c2nc2n1CCS2`: the AC50 was 2.96 µM. For `O=c1c2[nH]c3ccccc3c2nc2n1CCS2`, the AC50 is 8.16 µM. `O=C(Cn1c2ccccc2c2nc3n(c(=O)c21)CCS3)N1CCOCC1`: the AC50 was 2.66 µM.

As to `COC(=O)Cn1nc(-c2ccccc2)c2ccccc21`, the AC50 was 2.11 µM. Take `O=C(c1ccc(Cl)cc1)N1CCN(c2ccc(C(F)(F)F)cn2)CC1`: the AC50 was > 12 µM (inactive). For `O=C(Cn1c2ccc(F)cc2c2nc3n(c(=O)c21)CCS3)N1CCCC1`, the AC50 was 0.532 µM. As to `O=C(c1ccc(Cl)cc1)N1CCN(c2nc3ccccc3o2)CC1`, the AC50 was 12.1 µM. Consider `COC(=O)Cn1nc(-c2ccc(C)cc2)c2ccccc21`, for which the AC50 is 8.98 µM. On to `COC(=O)Cn1nc(-c2ccccc2)c2cc(Cl)ccc21`, for which the AC50 is 8.1 µM. For `O=C(c1ccc(Cl)cc1)N1CCN(c2nc3ccccc3s2)CC1`, the half-maximal activity concentration (AC50) is 4.12 µM.

On to `COc1ccnc(N2CCN(C(=O)c3ccc(Cl)cc3)CC2)c1`, for which the AC50 is > 12 µM (inactive). Consider `CC1CCN(C(=O)Cn2c3ccccc3c3nc4n(c(=O)c32)CCS4)CC1`, for which the AC50 was 2.2 µM. For `O=C(Cn1c2ccc(F)cc2c2nc3n(c(=O)c21)CCS3)N1CCCCCC1`, the AC50 was 1.36 µM. Consider `CCN(CC)C(=O)Cn1c2ccccc2c2nc3n(c(=O)c21)CCS3`, for which the AC50 was 1.67 µM and 1.82 µM. Still for that read-out and setting: the figure for `O=C(Cn1c2ccccc2c2nc3n(c(=O)c21)CCS3)N1CCCC1` is 0.837 µM and 2.69 µM; for `CC1CCN(C(=O)Cn2c3ccccc3c3nc4n(c(=O)c32)CCCS4)CC1` it is 11 µM; for `O=C(Cn1c2ccc(F)cc2c2nc3n(c(=O)c21)CCS3)N1CCCCC1` it is 0.384 µM. For the molecule `O=C(c1ccc(F)cc1)N1CCN(c2ccccn2)CC1`, the AC50 was > 12 µM (inactive). On the same count and under the same terms, the figure for `CC1CCN(C(=O)Cn2c3ccc(F)cc3c3nc4n(c(=O)c32)CCCS4)CC1` is 2.09 µM; for `O=C(Cn1c2ccccc2c2nc3n(c(=O)c21)CCS3)N1CCCCC1` it is 2.08 µM. In the case of `CCN(CC)C(=O)Cn1c2ccc(F)cc2c2nc3n(c(=O)c21)CCS3`, the AC50 is 0.685 µM.

The values above are taken from PubChem BioAssay AID493080 (Broad Institute, 2011).
